High-throughput results deposited in PubChem by several laboratories.
An excerpt weighted towards active compounds, which were near 5.7% of everything screened.
Mdm2-MdmX inh – inhibitors of human Mdm2/MdmX interaction; O15151+Q00987; SaOS-2 split-luciferase Mdm2/MdmX complementation, luminescence; inhibition, % at 8 µM; hit rate 3% among 330,000; AID 485346;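 active = inhibition of at least 50% at 8 µM in the primary screen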
Target sequence (O15151 whole entry, looked up): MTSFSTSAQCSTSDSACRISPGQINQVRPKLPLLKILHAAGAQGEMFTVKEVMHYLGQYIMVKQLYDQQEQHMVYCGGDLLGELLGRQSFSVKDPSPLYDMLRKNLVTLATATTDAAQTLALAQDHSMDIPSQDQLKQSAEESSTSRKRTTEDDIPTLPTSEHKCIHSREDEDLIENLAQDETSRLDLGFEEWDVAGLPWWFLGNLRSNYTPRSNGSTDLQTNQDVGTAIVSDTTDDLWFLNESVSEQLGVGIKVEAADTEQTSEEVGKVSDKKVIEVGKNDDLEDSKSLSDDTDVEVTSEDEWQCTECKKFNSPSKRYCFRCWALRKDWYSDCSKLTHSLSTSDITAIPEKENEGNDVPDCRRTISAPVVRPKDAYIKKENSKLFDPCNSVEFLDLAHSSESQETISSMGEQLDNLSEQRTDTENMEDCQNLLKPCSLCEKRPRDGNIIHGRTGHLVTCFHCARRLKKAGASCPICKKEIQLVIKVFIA
Target sequence (Q00987 whole entry, looked up): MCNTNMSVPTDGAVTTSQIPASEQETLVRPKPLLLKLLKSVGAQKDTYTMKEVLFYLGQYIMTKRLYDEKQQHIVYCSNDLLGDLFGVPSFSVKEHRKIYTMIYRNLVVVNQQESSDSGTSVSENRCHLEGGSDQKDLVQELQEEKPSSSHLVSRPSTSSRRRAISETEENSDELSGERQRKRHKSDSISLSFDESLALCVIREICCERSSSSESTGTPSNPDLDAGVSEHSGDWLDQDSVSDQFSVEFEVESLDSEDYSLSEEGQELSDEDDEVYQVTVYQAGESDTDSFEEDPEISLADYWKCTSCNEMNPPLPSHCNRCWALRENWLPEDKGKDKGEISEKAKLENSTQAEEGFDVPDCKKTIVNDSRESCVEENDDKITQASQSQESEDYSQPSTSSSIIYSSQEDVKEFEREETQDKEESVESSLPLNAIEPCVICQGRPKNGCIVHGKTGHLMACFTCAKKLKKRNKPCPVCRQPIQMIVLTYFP
SKKanGAS inh – inhibitors of SKKanGAS S. pyogenes growth in kanamycin (SK-promoter or general growth effect); BacTiter-Glo, 6 h; hit rate 1.3% among 300,000; inhibition, % at 7.5 µM;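 active = mean replicate score, as percent of positive control median, at least 50; inconclusive = mean below 50 but one replicate at or above 50; inactive = mean and every replicate below 50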;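 note: strain carries kanamycin resistance gene driven by streptokinase promoter and grows in 40 µg/ml kanamycin; loss of luminescence reflects streptokinase promoter inhibition or plain growth inhibition; 0% = median of DMSO wells and 100% = positive control at its reference dose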
T cruzi inh – blocks replication of Trypanosoma cruzi. T. cruzi beta-gal in NIH3T3, luminescence, 90 h. inhibition, % (no concentration beside the values). hit rate 1.4% among 300,000. AID 1885;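 active = mean inhibition across valid replicates above about 55%, limit read from the data; inconclusive = mean below that limit but half or more replicates reach it; inactive = mean below it, under half of replicates reach it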;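 note: signal also drops with host cell toxicity which is not excluded here; 0% = plate median of DMSO wells and 100% = zero luminescence signal; higher percent means less beta-gal luminescence so fewer parasites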
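System: NIH/3T3 fibroblasts plus reporter T. cruzi. Medium: DMEM plus 2% FBS. Probe or stimulus: 5000 reporter trypomastigotes per well. Compound: single 50 nL compound addition per well in DMSO. Incubation: co-culture of at least 90 h after 3 h attachment. Detection: GalScreen β-gal luminescence, detergent lysis, 60 min. Evaluation: parasite load inhibition, %.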
Calb FLC – C. albicans growth modulation with fluconazole. C. albicans CaCi-2 (fluconazole-resistant clinical isolate) + fluconazole, Alamar Blue growth, 48 h. growth inhibition, % (no concentration beside the values). AID 1979. hit rate 0.57% among 300,000;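 active = growth inhibition above about 58% in most replicates, limit read from the data, passing the limit was not always enough; inconclusive = exactly half the replicates above a set limit; inactive = most replicates below a set limit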;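 note: all wells also contain fluconazole at 8 µg/ml as a sub-toxic cotreatment; 0% = median of DMSO wells and 100% = median of geldanamycin control wells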
CSC inhib – cancer stem cell inhibition | inhibition, % at 7.5 µM | hit rate 1.1% among 300,000 | cancer stem cell-like cells viability, luminescence; in the data active = inhibition above about 75%; inconclusive = no clear call, values can overlap the other calls; tested in HMLE shEcad cells
Beta cell apopt – beta cell apoptosis inhibition; INS-1E cytokine-induced death, ATP luminescence, 48 h; percent of positive-control rescue, neutral wells zero; protection from apoptosis, % (concentration not given with the values); hit rate 0.8% among 300,000;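 active = Every replicate reaches about 75%, or at least half do and their mean reaches it too, limit read from the data; inconclusive = At least half of replicates reach the limit but their mean does not; inactive = Under half of replicates reach the limit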;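 note: 0% = cytokine-treated negative control wells and 100% = positive control rescue; higher means more ATP so stronger rescue from cytokine killing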
The depositor's hits bear a star; u = inconclusive; x = not tested or not shown.

SMILES	Mdm2-MdmX inh	SKKanGAS inh	T cruzi inh	Calb FLC	CSC inhib	Beta cell apopt
CSc1ccc(/C=C2\CCn3c2nc2cc(C(=O)O)ccc2c3=O)cc1	-4	52*	-8	8	-13	-1
CCCC(=Nc1ccccc1OC)C1=C(O)CC(c2ccccc2)CC1=O (configuration not stated)	-11	3	-7	4	-3	-1
COc1ccc(/C=C2\Sc3ccc(C(=O)NCC4CCCO4)cc3N(C)C2=O)cc1 (configuration not stated)	12	92*	7	2	8	-5
Cc1cccc(N=C2NN=C(c3ccccc3F)CS2)c1C	-62	-4	0	12	-11	-5
CCC1CN(C(=O)N2CCC(C(=O)Nc3ccccc3OC)CC2)c2ccccc2O1 (configuration not stated)	29	32	0	5	-4	4
Cc1cc(NCCCCO)n2c(nc3ccccc32)c1C#N	8	2	4	-15	-7	9
CC(=O)N1N=C(c2ccccc2O)CC1c1cccs1 (configuration not stated)	-5	7	-6	-1	-9	x
Cc1cc(C(=O)O/N=C(\N)c2ccc(C(C)(C)C)cc2)no1	-103	4	5	4	9	3
O=S(=O)(Cc1ccccc1)NCC1CCCN(Cc2ccc(F)c(F)c2)C1 (configuration not stated)	16	5	61*	-19	2	6
CC(=O)Nc1ccc2c(c1)ncn2C	9	-5	5	-16	2	-5
CCOC(=O)N1CCN(C(=O)CSc2nc3nc(C)cc(C)n3n2)CC1	16	x	x	x	x	4
Cc1ccc(C(=O)NNC(=S)NC(=O)c2ccco2)cc1	30	73*	4	28	17	22
COc1ccc([N+](=O)[O-])cc1NS(=O)(=O)c1cc(C(=O)NCc2cccnc2)ccc1Cl	13	x	x	x	11	-5
CC(C)(C)NC(=O)Cn1nnc(-c2ccc(OCc3c(F)cccc3Cl)cc2)n1	30	13	3	3	78*	8
CCN(CC)Cc1ccccc1CNC(=O)c1cccc(S(=O)(=O)Nc2ccc3c(c2)OCO3)c1	24	x	x	x	5	2
Cc1ccc(S(=O)(=O)Nc2ccc(-c3nnc(SCc4ccccc4Cl)o3)cc2)cc1	24	8	15	3	88*	1
Cc1ccc(O)c(NC(=S)NC(=O)Cc2ccc(Cl)cc2)c1	11	-5	-1	-2	3	10
CCCCN(CCCC)S(=O)(=O)c1ccc(C(=O)Nc2nnc(CSC)o2)cc1	33	106*	52	1	22	23
COC(=O)C1(CCSC)NC(c2ccc(O)c(OC)c2)C2C(=O)N(c3ccc(C)cc3)C(=O)C21 (configuration not stated)	13	7	18	-6	-6	-2
COc1cc(NC(=O)c2ccc([N+](=O)[O-])o2)ccc1NC(=O)c1cccs1	25	22	86*	-4	50	78*
Cc1c(/C=N\NC(=O)C2COc3ccccc3O2)c2ccccc2n1C (configuration not stated)	x	1	2	-6	52	-4
Cc1ccc(C(C)C)c(OCc2nnc3n2CCCCC3)c1	10	-3	-4	6	-13	x
COc1ccc(-n2c(=S)[nH]c3cc(C(=O)Nc4ccc(C)c(F)c4)ccc3c2=O)c(OC)c1	15	76*	16	-8	16	24
NS(=O)(=O)c1ccc(CNC(=O)c2cccnc2Cl)cc1	21	1	-7	-17	-6	-7
O=c1c2cccc(Cl)c2nc2n1Cc1ccccc1-2	-23	37	4	7	-9	4
SMILES	Mdm2-MdmX inh	SKKanGAS inh	T cruzi inh	Calb FLC	CSC inhib	Beta cell apopt
CCOC(=O)c1sc2ncnc(N3CCN(c4ccc(OC)cc4)CC3)c2c1C	-2	69*	25	-2	25	2
COc1cc(/C=N/Nc2ncnc3sc4c(c23)CCC4)ccc1O	x	70*	-5	-7	x	x
Cn1nc(-c2ccc(Cl)cc2)c2cc(C(=O)NCCCN3CCCC3)sc21	50	-1	43	4	82*	17
OC(COC(c1ccc(F)cc1)c1ccc(F)cc1)CN1CCc2ccccc2C1 (configuration not stated)	27	-2	16	2	31	102*
CCN(CC)CCN(C(=O)CCS(=O)(=O)c1ccccc1)c1nc2cc3c(cc2s1)OCO3	8	u	60*	8	4	4
COC(=O)c1ccc2c(=O)n(-c3ccccc3)c(SCN3C(=O)c4ccccc4C3=O)nc2c1	4	8	6	2	-5	106*
COc1cccc(CC2(CO)CCCN(Cc3ccc(C)s3)C2)c1 (configuration not stated)	1	-10	58*	-14	24	0
CC(C)c1nc(N2CCN(C(=O)c3ccco3)CC2)c2c3c(sc2n1)CCCC3	30	18	30	89*	24	25
Cc1ccc(C(=O)NNC(=S)NC(=O)c2ccccc2)cc1	31	99*	30	36	12	x
O=C(Nc1ccc(Nc2ccccc2)cc1)c1ccc(Cl)cc1	21	7	13	26	41	14
O=C(Cn1cnc2cc([N+](=O)[O-])ccc2c1=O)Nc1ccccc1-c1ccccc1	36	8	58*	-1	6	2
CC(=O)Nc1ccc(-c2csc(NC(=O)Cc3cccc(F)c3)n2)cc1	18	-12	12	-4	90*	10
CCN(C[C@H]1N[C@@](C)(C(=O)OC)[C@H]2C(=O)N(C)C(=O)[C@@H]12)C(=O)Nc1ccc(OC)cc1	1	x	x	x	x	0
C=CCn1c(SCC(=O)c2[nH]c(C)c(C(=O)OCC)c2C)nc2scc(-c3ccc(OC)c(OC)c3)c2c1=O	x	20	21	2	93*	95*
COCCCn1c(SCC(=O)O)nc2cc(OC)c(OC)cc2c1=N	-6	-5	-19	4	-7	x
COc1cccc(/C=C/C(=O)c2ccc(NC3=NCCCS3)cc2)c1	25	9	45	-6	-2	10
CSc1nc2sc3c(c2c(=O)n1CC(C)C)CC(C)(C)OC3	-5	3	-28	-3	75*	-1
CCOc1c(Cl)cc(CNc2ccc(N3CCCC3)cc2)cc1OC	x	9	63*	5	x	x
Cc1[nH]n(-c2cccc(Cl)c2)c(=O)c1C=NCC(C)C	-104	-8	8	-13	-2	3
COc1ccc(Cl)cc1C(=O)NNC(=S)NC(=O)c1ccc(F)c(F)c1	28	99*	8	-22	x	x
CCOC(=O)c1c(SCC(=O)Nc2nccs2)nc(C)c(C)c1C	-31	17	7	15	0	12
CC[n+]1ccccc1/C=C/c1ccc(N(C)C)cc1	x	0	59*	-56	x	x
